Data as given in PubChem BioAssay AID588762 (The Scripps Research Institute Molecular Screening Center, 2011).
The source made the active and inactive calls.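 Rule for the calls: active = fitted IC50 at or below 10 µM in the dose response luciferase test; inactive = IC50 weaker than 10 µM.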

Molecular target: Epstein-Barr virus nuclear antigen 1 (EBNA-1), Human herpesvirus 4
Assay: relief of EBNA-1 Qp promoter repression – cell-based, luciferase, dose response, assay provider data, late-stage follow-up (AID 588762)
Conditions: 293T Qp-promoter luciferase reporter, EBNA-1 repression
How it was run: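 assay system = human 293T cells transiently co-transfected with Qp-promoter luciferase reporter, Flag-tagged EBNA-1 | times = 48 h at 37 °C after plating | technique = luminescence from Steady-Glo luciferase reagent, rising as EBNA-1 repression lifts | read-out basis = concentration giving half-maximal luminescence stimulation, four-parameter sigmoidal fit | controls = empty-vector transfected cells lacking EBNA-1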

SMILES | IC50
COc1ccc2sc(NC(=O)c3ccc(C)c(C)c3)nc2c1 | > 148 µM (inactive)
CS(=O)(=O)c1ccc2nc(NC(=O)c3ccccc3Cl)sc2c1 | > 148 µM (inactive)
Cc1cccc(-n2nnnc2SCC(=O)c2cc(C)n(CC3CCCO3)c2C)c1 (centres undefined) | > 148 µM (inactive)
COc1cccc(C(=O)Nc2nc3ccc(S(C)(=O)=O)cc3s2)c1 | inactive
Cc1ccc(C(=O)Nc2nc3ccc(S(C)(=O)=O)cc3s2)cc1 | > 148 µM (inactive)
Cc1ccc(C(=O)Nc2nc3cc(Br)ccc3s2)cc1C | > 148 µM (inactive)
CS(=O)(=O)c1ccc2nc(NC(=O)c3ccccc3F)sc2c1 | > 148 µM (inactive)
COc1cccc2sc(NC(=O)c3ccc(C)c(C)c3)nc12 | > 148 µM (inactive)
Cc1cc(C(=O)CSc2nnnn2C2CC2)c(C)n1CC1CCCO1 (centres undefined) | inactive
Cc1ccc(C(=O)Nc2nc3ccc(Br)cc3s2)cc1C | > 148 µM (inactive)
Cc1ccccc1-n1nnnc1SCC(=O)c1cc(C)n(CC2CCCO2)c1C (centres undefined) | > 148 µM (inactive)
Cc1cc(C(=O)CSc2nnnn2-c2ccccc2)c(C)n1Cc1cccs1 | > 148 µM (inactive)
CCn1c(C)cc(C(=O)CSc2nnnn2-c2ccccc2)c1C | > 148 µM (inactive)
Cc1ccccc1C(=O)Nc1nc2ccc(S(C)(=O)=O)cc2s1 | > 148 µM (inactive)
CS(=O)(=O)c1ccc2nc(NC(=O)c3ccc(Cl)cc3)sc2c1 | inactive
CS(=O)(=O)c1ccc2nc(NC(=O)c3cccc(F)c3)sc2c1 | > 148 µM (inactive)
Cc1cc(C(=O)CSc2nnnn2-c2ccc(Cl)cc2)c(C)n1CC1CCCO1 (centres undefined) | > 148 µM (inactive)
COc1ccc2nc(NC(=O)c3ccc(C)c(C)c3)sc2c1 | > 148 µM (inactive)
Cc1cccc(C(=O)Nc2nc3ccc(S(C)(=O)=O)cc3s2)c1 | inactive
COCCn1c(C)cc(C(=O)CSc2nnnn2-c2ccccc2)c1C | > 148 µM (inactive)
COc1ccc(-n2nnnc2SCC(=O)c2cc(C)n(CC3CCCO3)c2C)cc1 (centres undefined) | > 16.4 µM (inactive)
Cc1cc(C(=O)CSc2nnnn2-c2cccc(F)c2)c(C)n1CC1CCCO1 (centres undefined) | > 148 µM (inactive)
Cc1cc(C(=O)CSc2nnnn2C)c(C)n1CC1CCCO1 (centres undefined) | > 148 µM (inactive)
COc1ccccc1C(=O)Nc1nc2ccc(S(C)(=O)=O)cc2s1 | > 148 µM (inactive)
COc1ccc(C(=O)Nc2nc3ccc(S(C)(=O)=O)cc3s2)cc1 | inactive
Cc1ccc(C(=O)Nc2nc3cc(F)ccc3s2)cc1C | > 148 µM (inactive)
CS(=O)(=O)c1ccc2nc(NC(=O)c3cccc(Cl)c3)sc2c1 | > 148 µM (inactive)
O=C(CSc1nnnn1-c1ccccc1)c1ccn(CC2CCCO2)c1 (centres undefined) | > 148 µM (inactive)
Cc1cc(C(=O)CSc2nnnn2-c2ccccc2)c(C)n1C | inactive
